Assays:
Smad3 phosphorylation [1] = assay: N protein-induced Smad3 phosphorylation/activation in HFL-1 cells; format: cell-based, human
[2] = tested on: N protein-induced pulmonary fibrosis; assay: N protein; format: in vivo, C57BL/6J mice; details: 10 mg/kg weekly for 30 days
How it was run: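 Male C57BL/6J mice (8 weeks) given N protein-expressing AAV or control AAV intranasally in 50 µL PBS. From day 4, test compound 10 mg/kg in saline given i.p. weekly. Sacrificed at day 30; n = 6 per group. Lung Smad3 phosphorylation assessed by western blot.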

Smad3 = Smad3 (Homo sapiens, UniProt P84022); assay: ITC assay, RMY-205 binding to Smad3
Sequence of Smad3 (P84022 whole entry): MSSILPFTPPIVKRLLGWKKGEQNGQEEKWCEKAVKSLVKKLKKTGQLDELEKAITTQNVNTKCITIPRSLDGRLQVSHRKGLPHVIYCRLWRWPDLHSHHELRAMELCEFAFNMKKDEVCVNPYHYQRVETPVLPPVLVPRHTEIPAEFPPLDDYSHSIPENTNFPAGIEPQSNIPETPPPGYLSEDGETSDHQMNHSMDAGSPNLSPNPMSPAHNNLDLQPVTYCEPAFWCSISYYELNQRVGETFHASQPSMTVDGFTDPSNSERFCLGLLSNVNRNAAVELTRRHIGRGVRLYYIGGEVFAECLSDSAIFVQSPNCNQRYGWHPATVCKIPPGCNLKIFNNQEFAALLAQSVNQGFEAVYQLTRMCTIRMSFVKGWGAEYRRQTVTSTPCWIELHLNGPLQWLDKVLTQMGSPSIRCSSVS
How it was run: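 Isothermal titration calorimetry. Sample cell loaded with GST-Smad3 at 20 µM; injector loaded with test compound at 0.2 mM. Compound titrated stepwise into the Smad3 solution, with PBS as control. Heat changes analyzed to derive binding.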

[3] = Body and organ weight, behavior during RMY-205 administration; format: in vivo, mice
MH1-MH2 interaction = MH1-MH2 interaction (Homo sapiens, UniProt P84022); assay: coIP and GST pull-down, MH1-MH2 interaction of Smad3; format: biochemical; details: coIP assay, GST pull-down assay
Sequence of MH1-MH2 interaction (P84022 10-136 limits assumed): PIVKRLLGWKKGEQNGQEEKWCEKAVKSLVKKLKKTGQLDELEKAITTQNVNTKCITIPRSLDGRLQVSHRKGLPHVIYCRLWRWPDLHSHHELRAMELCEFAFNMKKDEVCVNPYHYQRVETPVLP
Sequence of MH1-MH2 interaction (P84022 232-425 partner limits assumed): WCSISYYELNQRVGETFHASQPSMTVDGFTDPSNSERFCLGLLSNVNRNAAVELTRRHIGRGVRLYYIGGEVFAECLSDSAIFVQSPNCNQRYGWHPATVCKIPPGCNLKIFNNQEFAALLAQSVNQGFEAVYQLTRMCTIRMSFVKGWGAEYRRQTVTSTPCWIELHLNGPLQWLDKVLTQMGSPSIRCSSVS
How it was run: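 GST-tagged proteins expressed in E. coli BL21 and purified on glutathione-sepharose; His-tagged proteins purified on Ni-NTA. GST or GST-fusion bound to glutathione beads in PBS for 1 h at 4°C, washed with PBS, then with modified NP-40 buffer. CoIP: lysates incubated 3 h with antibody plus protein G-Sepharose, washed, and immunoblotted.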

Smad3 phosphorylation [4] = assay: Nocodazole-induced Smad3 phosphorylation; format: cell-based, human; details: HFL-1, LX-2, and AC-16 cells; nocodazole 100 ng/mL, 12 h
TβRI-Smad2 interaction = TβRI-Smad2 interaction (Homo sapiens, UniProt Q15796); assay: Co-IP, N protein-induced TβRI-Smad2 interaction; format: cell-based; details: coIP
Sequence of TβRI-Smad2 interaction (Q15796 2-467 limits assumed): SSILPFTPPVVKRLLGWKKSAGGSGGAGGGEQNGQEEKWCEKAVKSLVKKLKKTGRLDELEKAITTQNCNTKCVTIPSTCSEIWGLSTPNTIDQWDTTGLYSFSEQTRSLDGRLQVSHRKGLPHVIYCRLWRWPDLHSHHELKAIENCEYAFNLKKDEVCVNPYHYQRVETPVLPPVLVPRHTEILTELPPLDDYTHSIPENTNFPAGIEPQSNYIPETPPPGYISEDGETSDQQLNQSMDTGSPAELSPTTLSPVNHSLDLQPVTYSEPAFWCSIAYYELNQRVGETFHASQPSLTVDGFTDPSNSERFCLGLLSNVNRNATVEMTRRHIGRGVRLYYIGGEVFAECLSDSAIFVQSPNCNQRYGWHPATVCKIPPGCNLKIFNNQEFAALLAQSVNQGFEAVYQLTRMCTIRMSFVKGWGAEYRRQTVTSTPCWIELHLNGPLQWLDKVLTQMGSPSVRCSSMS
How it was run: (§1)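 HFL-1 cells transfected with an N protein plasmid using ViaFect. Lysates incubated 3 h with primary antibody plus protein G-Sepharose beads. Beads washed three times with NP-40 lysis buffer. Immunoprecipitates boiled in SDS loading buffer, resolved by SDS-PAGE, transferred to PVDF and probed; bands detected by enhanced chemiluminescence.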

[5] = tested on: Smad2/3 nuclear translocation; assay: Smad2/3 nuclear translocation in HFL-1 cells; format: cell-based, human; details: 24 h
How it was run: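 HFL-1 cells expressing N protein treated with test compound for 24 h. Fixed in 4% formaldehyde and blocked in PBS with 3% BSA and 0.2% Triton X-100. Primary antibody overnight at 4°C; secondary antibody 1 h at room temperature in the dark; nuclei stained with DAPI for 10 min. Smad2/3 localization imaged by confocal microscopy.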

[6] = tested on: Smad3 binding to promoters; assay: ChIP assay, Smad3 binding to cytokine gene promoters in HFL-1 cells; format: cell-based, human; details: ChIP analysis
How it was run: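 HFL-1 cells crosslinked with 1% formaldehyde for 10 min at room temperature, washed in ice-cold PBS, and lysed in SDS lysis buffer (1% SDS, 10 mM EDTA, 50 mM Tris pH 8.1) with protease inhibitors. Chromatin sonicated to 500–1000 bp, then incubated overnight at 4°C with antibody or rabbit IgG. Complexes pulled down on protein G-Sepharose, washed, eluted, crosslinks reversed, proteinase K-treated.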

TβRI = TβRI (Homo sapiens, UniProt P36897); assay: ITC assay, binding to TβRI; details: GST-tagged protein
Sequence of TβRI (P36897 34-503): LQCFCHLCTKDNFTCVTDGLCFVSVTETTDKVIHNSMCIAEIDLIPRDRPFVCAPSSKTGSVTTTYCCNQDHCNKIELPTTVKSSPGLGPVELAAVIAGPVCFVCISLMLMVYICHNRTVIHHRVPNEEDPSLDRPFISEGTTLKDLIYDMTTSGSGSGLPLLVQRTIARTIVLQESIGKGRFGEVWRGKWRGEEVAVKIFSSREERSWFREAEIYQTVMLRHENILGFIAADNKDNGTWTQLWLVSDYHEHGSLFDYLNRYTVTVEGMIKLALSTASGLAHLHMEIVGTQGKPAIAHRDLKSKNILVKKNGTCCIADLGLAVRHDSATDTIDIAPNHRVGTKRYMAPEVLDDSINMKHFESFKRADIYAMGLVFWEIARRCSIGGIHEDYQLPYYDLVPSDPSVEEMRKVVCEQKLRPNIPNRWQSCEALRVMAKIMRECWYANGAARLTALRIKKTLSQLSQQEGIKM

α-SMA = assay: N protein-induced α-SMA/COL1A1 expression; format: cell-based, human
How it was run: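 HFL-1 cells transfected with N protein plasmid, then exposed to test compounds (10 µM for derivative comparison; otherwise varied times and doses). α-SMA and COL1A1 measured by western blot, normalized to tubulin. For collagen secretion, culture medium concentrated, held 16 h at 4°C and centrifuged; pellet dissolved in 0.05 M acetic acid, stained with Sirius red, washed, extracted, and read at 530 nm.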

[7] = tested on: Adriamycin-induced renal fibrosis; assay: Adriamycin-induced renal fibrosis mouse model; format: in vivo, C57BL/6J mice; details: 3 mg/kg intraperitoneally daily, 7 days
TβRI polymerization = TβRI polymerization (Homo sapiens, UniProt P36897); assay: Crosslinking assay, N protein-induced TβRI polymerization; format: cell-based; details: HFL-1 cells, 24 h
Sequence of TβRI polymerization (P36897 34-503): as above

[8] = tested on: IL6, IL8, CCL2, CXCL10 mRNA; assay: qRT-PCR of N protein-induced cytokine mRNA in HFL-1 cells; format: cell-based, human; details: 20 μM
[9] = tested on: THP1 macrophages and differentiated HL60 neutrophils; assay: Transwell chemotaxis assay, recruitment by N protein-expressing HFL-1 cells; format: cell-based, human; details: 20 μM
How it was run: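 HFL-1 cells in 24-well plates transfected with plasmids for 12 h, then switched to serum-free Ham's F12 for a further 24 h. THP-1 macrophages seeded in the upper transwell chamber and incubated 16 h. Non-migrated cells removed with a swab; migrated cells stained with crystal violet.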

Smad2 phosphorylation = assay: N protein-induced Smad2 phosphorylation in HFL-1 cells; format: cell-based, human; details: 20 μM, 36 h
How it was run: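 HFL-1 cells transfected overnight with N protein plasmid, then exposed to test compound for 36 h (20 µM unless specified). Lysates boiled 10 min in SDS buffer, run on SDS-PAGE, transferred to PVDF and immunoblotted with ECL detection. p-Smad2 and p-Smad3 band intensities normalized to tubulin.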

MH1 domain of Smad3 = MH1 domain of Smad3 (Homo sapiens, UniProt P84022); assay: ITC assay, binding to MH1 domain of Smad3
Sequence of MH1 domain of Smad3 (P84022 10-136 limits assumed): as the sequence (P84022 10-136 limits assumed) above

TGF-β/Smad signaling = assay: TGF-β-induced Smad3 phosphorylation and α-SMA/COL1A1 expression in cell lines; format: cell-based, human; details: 36 h
[10] = tested on: primary bone marrow-derived macrophages (BMDMs) and primary neutrophils; format: cell-based; details: mouse primary lung fibroblasts expressing N protein, 20 μM
How it was run: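 BMDMs: mouse tibial marrow flushed, red cells lysed, filtered at 40 µm, cultured 8 days in DMEM with 25% L929-conditioned medium. Neutrophils: isolated from marrow on a Percoll gradient (52/64/72%) at 1,545 g for 30 min at room temperature; 64/72% interface collected. Migration of both cell types toward N protein-expressing primary lung fibroblasts assessed.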

[11] = Pharmacokinetic analysis in ICR mice; format: in vivo; details: male, mouse, plasma
How it was run: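 Male ICR mice (8 weeks) received a single dose of test compound: 2 mg/kg i.v., or 10 mg/kg i.p. or by oral gavage. Blood sampled at 5, 15 and 30 min and at 1, 2, 4, 8 and 24 h. Plasma obtained by centrifugation at 1,500g for 10 min, and compound content in plasma assayed.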

[12] = tested on: N protein-TβRI, TβRI-TβRII, TβRI-FKBP12 interactions; assay: Co-IP, interactions N protein-TβRI, TβRI-TβRII, TβRI-FKBP12; format: cell-based, human; details: HFL-1 cells
How it was run: as §1

[13] = tested on: primary mouse pulmonary fibroblasts; format: cell-based; details: 20 μM, 36 h
How it was run: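 Primary pulmonary fibroblasts grown out from minced mouse lung (1 mm³ explants) in DMEM with 10% FBS; medium changed every 2 days, passaged with trypsin after one week. Cells transfected with N protein plasmid, then treated with test compound at 20 µM for 36 h. α-SMA and COL1A1 measured by western blot, normalized to tubulin.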

Smad2 = Smad2 (Homo sapiens, UniProt Q15796); assay: ITC assay, binding to Smad2; details: GST-tagged protein
Sequence of Smad2 (Q15796 whole entry): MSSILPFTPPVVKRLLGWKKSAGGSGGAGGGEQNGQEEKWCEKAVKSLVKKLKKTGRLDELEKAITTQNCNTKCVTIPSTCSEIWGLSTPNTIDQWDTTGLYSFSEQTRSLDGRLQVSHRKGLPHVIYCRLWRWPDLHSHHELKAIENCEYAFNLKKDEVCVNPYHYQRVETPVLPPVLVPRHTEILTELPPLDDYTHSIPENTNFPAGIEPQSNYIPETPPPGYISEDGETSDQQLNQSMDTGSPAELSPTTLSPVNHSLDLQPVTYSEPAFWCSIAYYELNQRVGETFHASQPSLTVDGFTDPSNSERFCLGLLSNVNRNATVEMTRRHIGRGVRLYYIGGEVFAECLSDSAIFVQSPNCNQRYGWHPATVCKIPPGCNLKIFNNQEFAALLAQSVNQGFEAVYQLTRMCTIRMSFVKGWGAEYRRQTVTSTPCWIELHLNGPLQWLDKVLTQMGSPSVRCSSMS

[14] = tested on: CAGA luciferase reporter gene (a Smad3/4-dependent reporter); assay: CAGA luciferase reporter; format: cell-based, human; details: 20 μM, Smad3-dependent manner
How it was run: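 Cells co-transfected with a CAGA luciferase reporter (Smad3/4-dependent), a β-galactosidase expression vector and other plasmids, including N protein. Lysed 24 h after transfection; luciferase and β-gal activities measured. Luciferase activity normalized to β-gal to correct for transfection efficiency.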

TβRI phosphorylation = assay: N protein-induced TβRI phosphorylation in HFL-1 cells; format: cell-based, human; details: 10 μM, 24 h

Compound: COc1cc2c(cc1OC)CN(C(=O)/C=C/c1c(-c3ccccc3)n(C)c3ncccc13)CC2 [(E)-SIS3]
- N protein-induced Smad3 activation (Smad3 phosphorylation [1]; 3 μM, 36 h): no inhibitory effect

Compound: O=c1c(O)c(N2CCN(Cc3ccc(Br)cc3F)CC2)oc2ccccc12 [RMY-205, 2-(4-(4-bromo-2-fluorobenzyl)piperazin-1-yl)-3-hydroxy-4H-chromen-4-one]
- N protein-induced phosphorylation of Smad3 in lung [2]: suppression
- N protein-induced secretion of CCL2, CXCL10, and IL-6 in bronchoalveolar lavage fluid [2]: suppression
- N protein-promoted infiltration of macrophages and neutrophils in the lung tissue [2]: markedly attenuated
- alveolar septal thickening, α-SMA expression and collagen deposition ([2]; intraperitoneally): alleviated alveolar septal thickening and decreased α-SMA expression and collagen deposition
- Kd (Smad3): 8 µM
- weight of the mice and of various organs (heart, liver, spleen, lungs, kidneys) ([3]; 10 mg/kg for 30 days): not significantly changed
- behavior, weight of the body or various organs ([3]; during administration of RMY-205): no abnormal behavior or weight loss
- interaction between MH1 and MH2 domains (MH1-MH2 interaction): substantially enhance
- nocodazole-induced Smad3 phosphorylation (Smad3 phosphorylation [4]): inhibited
- N protein-induced TβRI interaction with Smad2 (TβRI-Smad2 interaction): not with Smad2
- N protein-induced Smad2/3 nuclear translocation ([5]; 20 μM): blocked
- Smad3 binding to the promoters of genes of cytokines [6]: inhibited
- N protein-induced phosphorylation of Smad3 (Smad3 phosphorylation [1]; 20 μM, 36 h): inhibition
- binding to TβRI (TβRI): not to either Smad2 or TβRI
- N protein-induced α-SMA and COL1A1 expression levels and collagen secretion (α-SMA; HFL-1 cells, time- and dose-dependent manner): downregulate
- α-SMA inhibition ratio (%) (α-SMA; N-protein transfected HFL-1 cells, 10 μM, 24 h): 50.9 ± 14.0%
- renal fibrosis, Smad3 phosphorylation and COL1A1 expression induced by Adriamycin [7]: effectively alleviate
- N protein-induced TβRI polymerization (TβRI polymerization; 20 μM): not influenced
- N protein-induced mRNA expression of IL6, IL8, CCL2, and CXCL10 [8]: downregulated
- recruiting THP1 macrophages and differentiated HL60 neutrophils by N protein [9]: attenuation
- N protein-induced phosphorylation of Smad2 (Smad2 phosphorylation): not of Smad2
- Kd (MH1 domain of Smad3): 13.3 µM
- TGF-β-induced Smad3 phosphorylation and α-SMA and COL1A1 expression (TGF-β/Smad signaling; HFL-1, AC16, LX-2 and human primary dermal cells, TGF-β 2 ng/mL): effectively inhibited
- inhibition of TGF-β-induced Smad3 phosphorylation and α-SMA expression, compared with (E)-SIS3 (TGF-β/Smad signaling; HFL-1 cells, (E)-SIS3 3 μM): comparable with that by (E)-SIS3
- recruitment of primary BMDMs and primary neutrophils [10]: abolished
- AUC ([11]; ip, 10 mg/kg): 2130 ng·h/mL
- AUC(0-inf) ([11]; ip, 10 mg/kg): 2130 ng·h/mL
- Cmax ([11]; ip, 10 mg/kg): 1820 ng/mL
- Tmax ([11]; ip, 10 mg/kg): 11.4 min
- bioavailability ([11]; ip, 10 mg/kg): 42.8%
- half-life ([11]; ip, 10 mg/kg): 496 min
- AUC ([11]; iv, 2 mg/kg): 995 ng·h/mL
- AUC(0-inf) ([11]; iv, 2 mg/kg): 995 ng·h/mL
- Vd ([11]; iv, 2 mg/kg): 3 L/kg
- clearance ([11]; iv, 2 mg/kg): 34 mL/min/kg
- half-life ([11]; iv, 2 mg/kg): 119 min
- AUC ([11]; po, 10 mg/kg): 1870 ng·h/mL
- AUC(0-inf) ([11]; po, 10 mg/kg): 1870 ng·h/mL
- Cmax ([11]; po, 10 mg/kg): 1040 ng/mL
- Tmax ([11]; po, 10 mg/kg): 19.8 min
- bioavailability ([11]; po, 10 mg/kg): 37.6%
- half-life ([11]; po, 10 mg/kg): 153 min
- interactions between N protein and TβRI, TβRI and TβRII, or TβRI and FKBP12 [12]: did not interfere
- N protein-elevated mRNA of CCL2, CXCL10, and IL-6 expression and their release levels [13]: suppression
- N protein-induced α-SMA and COL1A1 expression [13]: significantly inhibited
- binding to Smad2 (Smad2): not to either Smad2 or TβRI
- N protein-induced transactivation activity of Smad [14]: inhibited

Compound: Cc1cccc(-c2[nH]c(C(C)(C)C)nc2-c2ccc3c(c2)OCO3)n1 [SB505124, reference compound]
- Smad2/3 localization in the presence of N protein ([5]; 10 μM): remain in the cytosol
- N protein-induced Smad phosphorylation, nuclear translocation, and transactivation activity (Smad3 phosphorylation [1]; 10 μM, 24 h): lost its ability to induce
- N protein-induced expression of α-SMA and COL1A1 (α-SMA; HFL-1 cells, 10 μM, 24 h): failed to elevate
- N protein-induced TβRI polymerization (TβRI polymerization; 10 μM): could not prevent
- N protein-induced TβRI phosphorylation (TβRI phosphorylation): could block
